# Published values collected from several papers.
# Lines come from different studies, so protocols differ.
# Target: Megakaryocyte-associated tyrosine-protein kinase (MATK, Homo sapiens, UniProt P42679)
# One construct used (P42679 1-507): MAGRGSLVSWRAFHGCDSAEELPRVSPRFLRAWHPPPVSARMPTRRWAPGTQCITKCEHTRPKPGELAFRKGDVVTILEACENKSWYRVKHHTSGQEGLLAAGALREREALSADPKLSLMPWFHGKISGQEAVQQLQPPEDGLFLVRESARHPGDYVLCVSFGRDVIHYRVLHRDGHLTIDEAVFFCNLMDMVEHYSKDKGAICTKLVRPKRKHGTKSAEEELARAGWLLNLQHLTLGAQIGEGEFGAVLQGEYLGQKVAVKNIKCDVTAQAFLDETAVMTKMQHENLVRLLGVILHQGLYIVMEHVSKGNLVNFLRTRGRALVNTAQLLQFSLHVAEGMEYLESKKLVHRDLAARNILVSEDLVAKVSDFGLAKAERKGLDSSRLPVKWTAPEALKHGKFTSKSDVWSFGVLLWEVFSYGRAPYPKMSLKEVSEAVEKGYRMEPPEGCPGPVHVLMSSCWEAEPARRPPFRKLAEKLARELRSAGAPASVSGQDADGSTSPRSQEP
Compound,test,conditions,remaining binding [%]
CCN1CCN(Cc2ccc(C(=O)Nc3ccc(C)c(Oc4ccc5c(c4)CC(=O)N5)c3)cc2C(F)(F)F)CC1,"binding, competition with immobilised ligand",1 µM,100
O=C(N[C@H]1CCCCC/C=C\C2C[C@@]2(C(=O)O)NC(=O)[C@@H]2C[C@@H](Oc3ccncc3)CN2C1=O)OC1CCCC1 (some centres unmarked),"binding, competition with immobilised ligand",1 µM,41
N[C@H]1CCN(c2nccc(-c3cnn4ncccc34)n2)C1,binding,1 µM,100
CO[C@@H](C)c1c(Nc2ccc([C@@H](N(C)C(=O)C3CCS(=O)(=O)CC3)C(F)(F)F)cc2)cnc2cc(Cl)nn12,"cell-free assay, competition with immobilised ligand",1 µM,98
C=CC(=O)N1CCC(C(=O)NCC(=O)N2CCN(c3nc(-c4cnc(N)nc4C(F)F)nc(N4CCOCC4)n3)CC2)CC1,"binding, competition with immobilised ligand",1 µM,78
C[C@H]1CCN(c2nccc(-c3cnn4ncccc34)n2)C1,binding,1 µM,90
O=C(NCC1CCOCC1)c1n[nH]cc1NC(=O)c1c(F)cccc1F,"binding, competition with immobilised ligand",1 µM,79
COc1cnc(Nc2cccc(S(N)(=O)=O)c2)nc1N1CCN(c2ccccc2)CC1,"binding, competition with immobilised ligand",1 µM,57
F[C@@H]1CCN(c2nccc(-c3cnn4ncccc34)n2)C1,binding,1 µM,80
CNCc1ccccc1-c1csc([C@@H](C)Nc2nc(C)nc3cc(OC)c(OC)cc23)c1,"cell-free assay, competition with immobilised ligand",1 µM,57
CN(C)c1nccc(-c2cnn3ncccc23)n1,binding,1 µM,100
c1cncc(-c2cccc(Nc3nccc(NC4CCCCC4)n3)c2)c1,"binding, competition with immobilised ligand",10 µM,71
Cc1cnc(Nc2ccc(C(=O)N3CCC(N4CCCC4)CC3)cc2)nc1-c1cc2ccccc2s1,"binding, competition with immobilised ligand",1 µM,30
Cc1cc(NC(=O)c2cccc(S(F)(F)(F)(F)F)c2)cc(-n2ccn3nc(-c4cccnc4)cc23)c1,"cell-free assay, competition with immobilised ligand",1 µM,100
O=C(c1ccc(Nc2nccc(-c3cc4ccccc4s3)n2)cc1)N1CCC(N2CCCC2)CC1,"binding, competition with immobilised ligand",1 µM,67
O=C(Nc1cnc(Oc2ccc(F)cc2)nc1)N1CCc2ncccc2[C@@H]1c1ccc(F)cc1,"cell-free assay, competition with immobilised ligand",1 µM,80
COc1ccnn2ncc(-c3ccnc(N(C)C)n3)c12,binding,1 µM,100
O=C(c1ccc(Nc2ncc(Cl)c(-c3cc4ccccc4s3)n2)cc1)N1CCC(N2CCCC2)CC1,"binding, competition with immobilised ligand",1 µM,47
CN(C)c1ncc(F)c(-c2cnn3ncccc23)n1,binding,1 µM,79
NS(=O)(=O)c1cc(NC(=O)C2(c3ccccc3Cl)CC2)ccc1Oc1cccc(Cl)c1,"cell-free assay, competition with immobilised ligand",1 µM,100
